In ChEMBL document CHEMBL3758141, “Cytotoxic C20 Diterpenoid Alkaloids from the Australian Endemic Rainforest Plant Anopterus macleayanus” (J Nat Prod, 2015):

Columns and labels:
LNCaP [1] = assay: Selectivity index, ratio of IC50 for human BPH1 cells to IC50 for human LNCAP cells; assay type: functional
LNCaP [2] = assay: Selectivity index, ratio of IC50 for human WPMY-1 cells to IC50 for human LNCAP cells; assay type: functional
[3] = Cytotoxicity against human WPMY-1 cells after 72 hrs by AlamarBlue end point assay; assay type: cell-based; settings: WPMY-1, 72 h
Method in brief: (§1)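 Cells in phenol-red-free RPMI-1640 at 37 °C, 5% CO2, with 5% FBS (DuCaP 10% FBS). Seeded per well for 24 h: LNCaP 4000, C4-2B 3000, DuCaP 15 000, BPH-1 3000, WPMY-1 2000. Compounds in DMSO were diluted in medium (final DMSO 0.3%). After 72 h, metabolic activity was read by AlamarBlue. Controls were a DMSO equivalent and vinblastine 25 nM.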

[4] = Cytotoxicity against human C4-2B cells after 72 hrs by AlamarBlue end point assay; assay type: functional, cell-based; settings: LNCaP C4-2B; method in brief: as §1
LNCaP [5] = assay: Cytotoxicity against human LNCAP cells assessed as decrease in cell confluence measured every 2 hrs for 72 hrs by real-time live-cell imaging analysis relative to DMSO control; assay type: functional, cell-based
Method in brief: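 LNCaP cells in phenol-red-free RPMI-1640 with 5% FBS were seeded at 4000 per well for 24 h. They were then treated with compounds diluted from DMSO (final DMSO 0.3%). The IncuCyte live-cell imager took images every 2 h for 72 h, and growth was tracked as increasing confluence. Controls were a DMSO equivalent and vinblastine 25 nM.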

LNCaP [6] = assay: Cytotoxicity against human LNCAP cells after 72 hrs by AlamarBlue end point assay; assay type: functional, cell-based; method in brief: as §1
[7] = Cytotoxicity against human BPH1 cells after 72 hrs by AlamarBlue end point assay; assay type: cell-based; settings: BPH-1, 72 h; method in brief: as §1
[8] = Cytotoxicity against human DuCaP cells after 72 hrs by AlamarBlue end point assay; assay type: functional, cell-based; method in brief: as §1

Row | SMILES | Ratio IC50 (LNCaP [1]) | Ratio IC50 (LNCaP [2]) | IC50 [3] [nM] | IC50 [4] [nM] | Activity (LNCaP [5]) | IC50 (LNCaP [6]) [nM] | IC50 [7] [nM] | IC50 [8] [nM]
1 | C=C1C[C@]23C[C@H](OC(C)=O)[C@]4(O)[C@@]5(C)C[C@H](O)C[C@]46C([C@H]2[C@H]1[C@@H](OC(=O)/C(C)=C/C)[C@@H](OC(=O)/C(C)=C/C)[C@H]36)N(C)C5.O=C(O)C(F)(F)F (stereo partly drawn) | 3.7 | 2.1 | 6.6 | 6.2 | Dose-dependent effect | 3.1 | 11.5 | 8.7
2 | C=C1C[C@@]23[C@H]4[C@H](OC(=O)/C(C)=C/CO)[C@H](OC(=O)/C(C)=C/C)[C@@H]1[C@@H]2C1N(C)C[C@]2(C)C[C@H](O)C[C@@]14[C@]2(O)[C@@H](O)[C@@H]3O (stereo partly drawn) | – | – | 155 | 135 | – | 72.6 | 134 | 70.7
3 | CC[C@]1(O)C[C@@H]2CN(CCc3c([nH]c4ccccc34)[C@@](C(=O)OC)(c3cc4c(cc3OC)N(C)[C@H]3[C@@](O)(C(=O)OC)[C@H](OC(C)=O)[C@]5(CC)C=CCN6CC[C@]43[C@@H]65)C2)C1 [VINBLASTINE] | – | – | 4.2 | 2.4 | – | 3.2 | 3.8 | 3.7
4 | C=C1C[C@@]23[C@H]4[C@H](OC(=O)/C(C)=C/C)[C@H](OC(=O)/C(C)=C/C)[C@@H]1[C@@H]2C1N(C)C[C@]2(C)C[C@H](O)C[C@@]14[C@]2(O)[C@@H](O)[C@@H]3O (stereo partly drawn) | – | – | 86 | 93.8 | – | 50.8 | 64.3 | 55.7
5 | C=C1C[C@]23C[C@H](OC(C)=O)[C@]4(O)[C@@]5(C)C[C@H](O)C[C@]46C([C@H]2[C@H]1[C@@H](OC(=O)/C(C)=C/C)[C@@H](OC(=O)/C(C)=C/CO)[C@H]36)N(C)C5 (stereo partly drawn) | – | – | 9.6 | 7 | – | 10.9 | 11.4 | 9.9
6 | C=C1C[C@]23C[C@H](O)[C@]4(O)[C@@]5(C)C[C@H](O)C[C@]46C([C@H]2[C@H]1[C@@H](OC(=O)/C(C)=C/C)[C@@H](OC(=O)c1ccccc1)[C@H]36)N(C)C5 (stereo partly drawn) | – | – | 140 | 205 | – | 190 | 236 | 154
7 | C=C1C[C@@]23[C@H]4[C@H](OC(=O)c5ccccc5)[C@H](OC(=O)/C(C)=C/C)[C@@H]1[C@@H]2C1N(C)C[C@]2(C)C[C@H](O)C[C@@]14[C@]2(O)[C@@H](O)[C@@H]3O (stereo partly drawn) | – | – | 4.9 | 5.2 | – | 6.7 | 9.2 | 4.1
8 | C=C1C[C@]23C[C@H](O)[C@]4(O)[C@@]5(C)C[C@H](O)C[C@]46C([C@H]2[C@H]1[C@@H](OC(=O)/C(C)=C/C)[C@@H](OC(=O)/C(C)=C/CO)[C@H]36)N(C)C5 (stereo partly drawn) | – | – | 328 | 340 | – | 379 | 177 | 355
9 | C=C1C[C@]23C[C@H](O)[C@]4(O)[C@@]5(C)C[C@H](O)C[C@]46C([C@H]2[C@H]1[C@@H](OC(=O)/C(C)=C/C)[C@@H](OC(=O)/C(C)=C/C)[C@H]36)N(C)C5 (stereo partly drawn) | – | – | 48.2 | 45 | – | 27.2 | 29.6 | 86.9
